For experiment [1], the system named is MDA-MB-231. Nature of the experiment: Growth inhibition of human MDA-MB-231 cells after 48 hrs by SRB assay. Format: functional. In short, it runs like this:
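Cells were exposed to compound for 48 h, and growth was read by sulforhodamine B staining. TGI (total growth inhibition concentration, μM) was taken from concentration–response curves, n = 3, means ± SEM. MDA-MB-231 cells were grown in IMEM with 10% FBS at 37 °C in 5% CO2.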
(The SRB assay estimates cell density from bound dye.)

The test system of experiment [2] is BT-549. The experiment can be described thus: Growth inhibition of human BT-549 cells after 48 hrs by SRB assay. In kind it is functional.
The species entered for another experiment is Homo sapiens. The experiment can be described thus: Selectivity index, ratio of TGI for growth inhibitor of human BT-549 to TGI for growth inhibitor of human MDA-MB-231. In kind it is functional.
Experiment [3] relates to MDA-MB-231. Nature of the experiment: Cytotoxicity against human MDA-MB-231 cells assessed as reduction in cell viability at 0.03 to 3 uM after 48 hrs by SRB assay. Format: functional, cell-based. As to conditions: dose microM 0.03-3, time 48.0 hrs.
Experiment [4] relates to MDA-MB-453. The experiment can be described thus: Cytotoxicity against human MDA-MB-453 cells assessed as reduction in cell viability at 0.03 to 3 uM after 48 hrs by SRB assay. The settings on record: dose microM 0.03-3, time 48.0 hrs. Format: functional, cell-based.
Experiment [5] concerns MDA-MB-231. Nature of the experiment: Cytotoxicity against human MDA-MB-231 cells harboring CRISPR/Cas9 assessed as reduction in cell viability at 300 nM by SRB assay. Format: functional, cell-based.
Another experiment relates to TC-32. The experiment can be described thus: Antiproliferative activity against human TC-32 cells assessed as reduction in cell viability after 48 hrs by SRB assay. In kind it is functional, cell-based.
Another experiment deals with SK-ES1. The experiment can be described thus: Antiproliferative activity against human SK-ES1 cells assessed as reduction in cell viability after 48 hrs by SRB assay. In kind it is functional, cell-based.
The subject of experiment [6] is MDA-MB-231. Nature of the experiment: Induction of cell cycle arret in human MDA-MB-231 cells assessed as G2/M phase accumulation at LC50 concentration after 18 hrs by Krishan's staining based cell analyzer method. In kind it is functional. Summed up:
(§1)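 MDA-MB-231 cells were treated at the LC50 concentration for 18 h, and cell cycle distribution was then assessed.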

In experiment [7] the test system is MDA-MB-231. The experiment can be described thus: Induction of cell cycle arret in human MDA-MB-231 cells assessed as G1 phase accumulation at LC50 concentration after 18 hrs by Krishan's staining based cell analyzer method. In kind it is functional. Summed up: as §1
Experiment [8] relates to MDA-MB-231. Nature of the experiment: Induction of cell cycle arret in human MDA-MB-231 cells assessed as S phase accumulation at LC50 concentration after 18 hrs by Krishan's staining based cell analyzer method. In kind it is functional. Summed up:
as §1

Experiment [9] has as its target Ribosomal protein S6 kinase beta-1 (Homo sapiens) (UniProt P23443). Nature of the experiment: Inhibition of phosphorylation of P70S6K at T389 residue in human MDA-MB-231 cells at 300 nM preincubated for 6 hrs followed FBS-stimulation and measured after 0.25 to 2 hrs by immunoblotting analysis. As to conditions: time hrs <=8. Format: cell-based. In general terms: A western blot detects proteins with antibodies after separation by electrophoresis.

Experiment [10] concerns MDA-MB-231. The experiment can be described thus: Effect on P70S6K regulation in human MDA-MB-231 cells at 300 nM preincubated for 6 hrs followed FBS-stimulation and measured after 0.25 to 2 hrs by immunoblotting analysis. In kind it is functional, cell-based. The settings on record: time hrs <=8.
Experiment [11] deals with Mitogen-activated protein kinase; ERK1/ERK2 (Homo sapiens) (UniProt P27361+P28482). The experiment can be described thus: Inhibition of phosphorylation of Erk1/2 in human MDA-MB-231 cells at 300 nM preincubated for 6 hrs followed FBS-stimulation and measured after 0.25 to 2 hrs by immunoblotting analysis. In kind it is cell-based. The settings on record: time hrs <=8.

Experiment [12] deals with MDA-MB-231. Nature of the experiment: Effect on Erk1/2 regulation in human MDA-MB-231 cells at 300 nM preincubated for 6 hrs followed FBS-stimulation and measured after 0.25 to 2 hrs by immunoblotting analysis. In kind it is functional, cell-based. The settings on record: time hrs <=8.
Experiment [13] has as its target Serine/threonine-protein kinase AKT (Homo sapiens) (UniProt P31751+Q9Y243+P31749). Nature of the experiment: Inhibition of phosphorylation of Akt at S473 residue in human MDA-MB-231 cells at 300 nM preincubated for 6 hrs followed FBS-stimulation and measured after 0.25 to 2 hrs by immunoblotting analysis. In kind it is cell-based. As to conditions: time hrs <=8.

The subject of experiment [14] is MDA-MB-231. The experiment can be described thus: Effect on Akt regulation in human MDA-MB-231 cells at 300 nM preincubated for 6 hrs followed FBS-stimulation and measured after 0.25 to 2 hrs by immunoblotting analysis. Format: functional, cell-based. As to conditions: time hrs <=8.
Experiment [15] relates to MDA-MB-231. The experiment can be described thus: Cytotoxicity against human MDA-MB-231 cells assessed as reduction in cell viability at 0.03 to 3 uM after 48 hrs in presence of GW9662 by SRB assay. In kind it is functional, cell-based. As to conditions: dose microM 0.03-3, time 48.0 hrs.
Experiment [16] has as its system MDA-MB-453. The experiment can be described thus: Cytotoxicity against human MDA-MB-453 cells assessed as reduction in cell viability at 0.03 to 3 uM after 48 hrs in presence of GW9662 by SRB assay. As to conditions: dose microM 0.03-3, time 48.0 hrs. In kind it is functional, cell-based.
For another experiment, the system named is A673. The experiment can be described thus: Antiproliferative activity against human A673 cells assessed as reduction in cell viability after 48 hrs by SRB assay. Format: functional, cell-based.
Experiment [17] concerns MDA-MB-231. The experiment can be described thus: Cytotoxicity against CRISPR/Cas9-mediated HSD17B11 knock-out human MDA-MB-231 cells at 1 uM incubated for 2 weeks. In kind it is functional, cell-based. In short, it runs like this:
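Doxycycline-inducible Cas9 MDA-MB-231 cells were transduced with the pooled Brunello sgRNA lentiviral library (0.005 μg/mL polybrene, 5 h), then selected in 1 μg/mL puromycin for 72 h. Cas9 was induced with 50 ng/mL doxycycline for 48 h. Cells were treated with 1 μM for 14 days, refreshing medium and compound every 3–4 days, and recovered 2 days before sgRNA sequencing. Enrichment was compared with input and vehicle.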

For experiment [18], the system named is MDA-MB-231. Nature of the experiment: Cytotoxicity against HSD17B11 siRNA knock-out human MDA-MB-231 cells assessed as reduction in cell viability at 300 nM incubated for 48 hrs by SRB assay. In kind it is functional, cell-based. In short, it runs like this: (§2)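 MDA-MB-231 cells were reverse-transfected with HSD17B11 siRNA (12.5 nM final, 0.025% RNAiMAX, antibiotic-free medium) or mock for 48 h. Cells were then replated, allowed to attach for 4–6 h, and treated for 48 h. Read-out was SRB viability and TGI, n = 3. Knockdown vs mock was compared by paired two-tailed t-test.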

The nature of experiment [19]: Ratio of TGI for cytotoxicity against HSD17B11 siRNA knock-out human MDA-MB-231 cells to TGI for cytotoxicity against human MDA-MB-231 cells. In kind it is functional. In short, it runs like this: as §2
The test system of experiment [20] is BT-549. Nature of the experiment: Cytotoxicity against human BT-549 cells over expressing HSD17B11 assessed as reduction in cell viability at 1 to 10 uM by SRB assay. Format: functional, cell-based. The settings on record: dose microM 1-10. Summed up:
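BT-549 cells were transfected with a plasmid expressing HSD17B11-GFP from a constitutive CMV promoter, with mock-transfected cells as control. Overexpression was confirmed by immunoblot, and sensitivity was measured by SRB assay.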

In the next experiment the test system is RD. Nature of the experiment: Antiproliferative activity against human RDES cells assessed as reduction in cell viability after 48 hrs by SRB assay. Format: functional, cell-based.

Molecules are shown by their SMILES. Calls of active or inactive are those of the source. The rule behind the calls is not given here.

Sequence of Serine/threonine-protein kinase AKT (Homo sapiens) (P31749 whole entry, looked up): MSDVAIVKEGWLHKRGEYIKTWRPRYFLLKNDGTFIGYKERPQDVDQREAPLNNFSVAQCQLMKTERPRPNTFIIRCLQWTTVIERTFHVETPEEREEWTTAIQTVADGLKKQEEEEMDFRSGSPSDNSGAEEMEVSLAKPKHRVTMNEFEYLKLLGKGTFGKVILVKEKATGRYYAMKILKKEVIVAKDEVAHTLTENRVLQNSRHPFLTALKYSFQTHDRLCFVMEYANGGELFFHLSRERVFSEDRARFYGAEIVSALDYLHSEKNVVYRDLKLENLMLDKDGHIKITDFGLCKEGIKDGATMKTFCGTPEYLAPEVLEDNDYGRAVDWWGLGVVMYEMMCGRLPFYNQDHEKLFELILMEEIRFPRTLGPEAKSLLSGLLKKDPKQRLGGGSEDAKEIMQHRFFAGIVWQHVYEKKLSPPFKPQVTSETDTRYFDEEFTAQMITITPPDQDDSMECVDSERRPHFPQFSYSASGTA
Sequence of Serine/threonine-protein kinase AKT (Homo sapiens) (P31751 whole entry, looked up): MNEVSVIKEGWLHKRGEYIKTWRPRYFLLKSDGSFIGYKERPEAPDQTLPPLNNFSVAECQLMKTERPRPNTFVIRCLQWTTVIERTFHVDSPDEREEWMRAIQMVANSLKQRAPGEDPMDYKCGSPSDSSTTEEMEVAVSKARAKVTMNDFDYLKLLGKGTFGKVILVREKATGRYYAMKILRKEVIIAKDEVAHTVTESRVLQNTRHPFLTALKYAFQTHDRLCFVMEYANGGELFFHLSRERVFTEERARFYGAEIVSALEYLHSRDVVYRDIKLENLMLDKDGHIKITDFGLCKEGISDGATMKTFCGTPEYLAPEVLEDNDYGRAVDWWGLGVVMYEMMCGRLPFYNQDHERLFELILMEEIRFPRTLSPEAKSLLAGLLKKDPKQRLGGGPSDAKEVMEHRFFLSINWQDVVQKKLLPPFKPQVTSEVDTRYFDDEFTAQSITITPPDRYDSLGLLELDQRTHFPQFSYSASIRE
Sequence of Serine/threonine-protein kinase AKT (Homo sapiens) (Q9Y243 whole entry, looked up): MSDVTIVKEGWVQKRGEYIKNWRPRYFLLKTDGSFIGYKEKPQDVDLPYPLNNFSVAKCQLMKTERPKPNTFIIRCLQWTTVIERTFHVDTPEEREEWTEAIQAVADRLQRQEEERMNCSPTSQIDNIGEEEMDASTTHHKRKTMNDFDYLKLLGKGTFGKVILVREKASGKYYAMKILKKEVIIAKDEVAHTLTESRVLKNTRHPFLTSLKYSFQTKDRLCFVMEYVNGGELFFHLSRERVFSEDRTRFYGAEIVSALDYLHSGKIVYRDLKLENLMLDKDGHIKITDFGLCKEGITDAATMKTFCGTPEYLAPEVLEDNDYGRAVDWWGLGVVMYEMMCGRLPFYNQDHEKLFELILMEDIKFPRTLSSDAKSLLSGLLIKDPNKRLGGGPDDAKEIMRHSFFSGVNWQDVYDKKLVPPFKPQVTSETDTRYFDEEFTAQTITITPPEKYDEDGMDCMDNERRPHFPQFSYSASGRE
Sequence of Mitogen-activated protein kinase; ERK1/ERK2 (Homo sapiens) (P27361 whole entry, looked up): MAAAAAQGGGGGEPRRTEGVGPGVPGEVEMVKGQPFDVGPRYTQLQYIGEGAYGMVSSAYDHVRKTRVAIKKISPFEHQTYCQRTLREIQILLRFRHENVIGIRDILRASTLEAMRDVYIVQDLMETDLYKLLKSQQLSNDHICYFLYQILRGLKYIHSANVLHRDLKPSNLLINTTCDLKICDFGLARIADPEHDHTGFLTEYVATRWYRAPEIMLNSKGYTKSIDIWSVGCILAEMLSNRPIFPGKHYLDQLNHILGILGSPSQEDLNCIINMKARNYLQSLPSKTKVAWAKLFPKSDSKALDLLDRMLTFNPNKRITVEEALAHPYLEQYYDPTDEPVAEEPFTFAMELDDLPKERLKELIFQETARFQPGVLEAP
Sequence of Mitogen-activated protein kinase; ERK1/ERK2 (Homo sapiens) (P28482 whole entry, looked up): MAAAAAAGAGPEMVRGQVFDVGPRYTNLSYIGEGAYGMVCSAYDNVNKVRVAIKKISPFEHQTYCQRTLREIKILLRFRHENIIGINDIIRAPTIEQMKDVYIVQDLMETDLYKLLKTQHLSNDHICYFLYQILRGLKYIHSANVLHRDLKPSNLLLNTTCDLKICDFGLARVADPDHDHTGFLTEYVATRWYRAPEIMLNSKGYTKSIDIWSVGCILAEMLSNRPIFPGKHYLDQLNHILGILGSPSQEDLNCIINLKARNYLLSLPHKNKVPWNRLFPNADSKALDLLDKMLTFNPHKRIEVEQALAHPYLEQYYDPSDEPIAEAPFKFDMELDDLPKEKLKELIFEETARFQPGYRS
Sequence of Ribosomal protein S6 kinase beta-1 (Homo sapiens) (P23443 whole entry, looked up): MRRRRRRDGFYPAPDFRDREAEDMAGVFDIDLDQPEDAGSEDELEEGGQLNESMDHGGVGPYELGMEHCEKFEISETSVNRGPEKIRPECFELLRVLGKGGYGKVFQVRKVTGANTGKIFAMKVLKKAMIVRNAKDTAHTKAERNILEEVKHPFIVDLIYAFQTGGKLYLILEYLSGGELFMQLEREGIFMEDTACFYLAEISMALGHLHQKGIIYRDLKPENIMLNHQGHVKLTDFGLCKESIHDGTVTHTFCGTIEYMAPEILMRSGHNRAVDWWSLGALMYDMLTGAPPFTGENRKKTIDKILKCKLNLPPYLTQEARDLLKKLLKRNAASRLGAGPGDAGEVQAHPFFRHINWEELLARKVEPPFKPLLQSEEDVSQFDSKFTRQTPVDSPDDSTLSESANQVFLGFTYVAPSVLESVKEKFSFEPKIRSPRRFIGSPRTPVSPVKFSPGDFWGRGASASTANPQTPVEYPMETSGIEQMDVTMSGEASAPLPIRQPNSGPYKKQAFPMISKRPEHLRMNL

In the case of `C=CCCCCC/C=C\CC#CC#CC(O)CC` (stereo unspecified), the TGI with MDA-MB-231 [1] was found to be 3300 nM; with BT-549 [2] it was 7000 nM. Besides, the Selectivity Index in the experiment filed under Homo sapiens was 2.1.

Take `O=C(Nc1ccccc1)c1cc([N+](=O)[O-])ccc1Cl`: the outcome in the experiment on MDA-MB-231 [3] and in the experiment on MDA-MB-453 [4] was inactive.

With `C=CCCC/C=C\CC#CC#CC(O)C=C` (mixture of isomers), the total growth inhibition concentration (TGI) came out at 490 nM with MDA-MB-231 [1] and 2400 nM in the experiment with BT-549 [2]. Besides, the Selectivity Index in the experiment filed under Homo sapiens turned out to be 4.9.

With `C=C[C@@H](O)C#CC#C[C@@H](O)/C=C\CCCCCCC` [FALCARINDIOL], the figures for the TGI in the experiment on MDA-MB-231 [1] and in the experiment on BT-549 [2] were 6000 nM and 9000 nM, respectively. Besides, the Selectivity Index in the experiment listed under Homo sapiens worked out at 1.5.

Regarding `CN(CCOc1ccc(CC2SC(=O)NC2=O)cc1)c1ccccn1` (stereo unspecified), the result in the experiment with MDA-MB-231 [3] and in the experiment with MDA-MB-453 [4] was inactive.

Consider `C=CCCCCC/C=C\CC#CC#CC(O)C=C` (mixture of isomers), for which the outcome in the experiment with MDA-MB-231 [5], with TC-32, in the experiment on SK-ES1, in the experiment on MDA-MB-231 [15], with MDA-MB-453 [16] and with A673 was Active. The result in the experiment with RD was Active. Also, the result with MDA-MB-231 [6], in the experiment on MDA-MB-231 [7], in the experiment with MDA-MB-231 [8], in the experiment with MDA-MB-231 [10], with MDA-MB-231 [12] and in the experiment with MDA-MB-231 [14] was inactive. Moreover, the outcome in the experiment on MDA-MB-231 [17], with MDA-MB-231 [18] and in the experiment with BT-549 [20] was inactive. Moreover, the inhibition entry in experiment [9], in experiment [11] and in experiment [13] was “inactive” throughout. Further, the Ratio in experiment [19] is 1.7.

`C=CCCCCCC(O)/C=C/C#CC#C[C@@H](O)C=C` (single isomer, unassigned) [DENDROARBOREOL B]: the TGI is 160 nM in the experiment on MDA-MB-231 [1] and 1100 nM in the experiment with BT-549 [2]. Further, the Selectivity Index in the experiment listed under Homo sapiens worked out at 6.9.

What is called TGI is the concentration at which net growth stops.
